Measurements from different studies.
pKi: −log10 of the molar value.
MMP13: Collagenase 3 (MMP13, Homo sapiens, UniProt P45452)
ADORA2B: Adenosine receptor A2b (ADORA2B, Homo sapiens, UniProt P29275)
HTR4: 5-hydroxytryptamine receptor 4 (HTR4, Homo sapiens, UniProt Q13639)

| SMILES | target | assay | system | conditions | pKi |
| --- | --- | --- | --- | --- | --- |
| OC[C@@]12C[C@@H]1[C@@H](n1cnc3c(NC(C4CCCC4)C4CCCC4)nc(Cl)cc31)[C@H](O)[C@@H]2O | Beta-3 adrenergic receptor (ADRB3, Homo sapiens, UniProt P13945) | cell-free assay, radioligand |  |  | 5.33 |
| Oc1nc(SCc2ccc(Cl)cc2)nc2c1CCC2 | MMP13 | enzyme activity, inhibitor |  |  | 5.48 |
| CCCCCCCCCCCCCC#CC(=O)O | Fatty acid synthase (Plasmodium falciparum, UniProt Q965D7) | enzyme activity, inhibitor |  |  | 5.32 |
| C=CCN1CCCn2c1nc1c2c(=O)n(C)c(=O)n1C | ADORA2B | ligand displacement, radioligand |  | cell membranes | < 5.00 |
| COC(=O)c1ccc(CSc2nc3c(c(=O)[nH]2)CCC3)cc1 | MMP13 | enzyme activity, inhibitor |  |  | 5.82 |
| CCCCn1c(=O)c2[nH]c(C34CC5CC(CC3C5)C4)nc2n(CCCO)c1=O | ADORA2B | ligand displacement, radioligand |  | cell membranes | 7.31 |
| Cc1c(-c2ccccc2)oc2c(C(=O)OCCN3CCCCC3)cccc2c1=O | HTR4 | cell-free assay, radioligand |  | cell membranes | < 5.00 |
| CCCCN1CCC(COC(=O)c2ccc(N)c(OCF)c2)CC1 | HTR4 | ligand displacement, radioligand |  |  | 9.10 |
| C[C@]12CCC(=O)C=C1CC[C@@H]1[C@@H]2[C@@H](O)C[C@@]2(C)[C@H]1CC[C@]2(O)C(=O)CO | G-protein coupled estrogen receptor 1 (GPER1, Homo sapiens, UniProt Q99527) | ligand displacement, radioligand |  |  | 5.36 |
| CCCC(C)N1CCCn2c1nc1c2c(=O)n(C)c(=O)n1C (stereo not shown) | ADORA2B | ligand displacement, radioligand |  | cell membranes | < 5.00 |
| Nc1ncnc2c1ncn2[C@@H]1O[C@H](COP(=O)(O)OP(=O)(O)O)[C@@H](O)[C@H]1O | nod (Drosophila melanogaster, UniProt P18105) | enzyme activity, inhibitor |  |  | ~5.70 |
| C[C@H]1CN(C2COC2)CCN1c1ccc(Nc2cc(-c3ccnc(N4CCn5c(cc6c5CC(C)(C)C6)C4=O)c3CO)cn(C)c2=O)nc1 | Solute carrier organic anion transporter family member 1B1 (SLCO1B1, Homo sapiens, UniProt Q9Y6L6) | transporter uptake, inhibitor | HEK293 |  | 5.71 |
| CCCCN1CCCn2c1nc1c2c(=O)n(C)c(=O)n1C | ADORA2B | ligand displacement, radioligand |  | cell membranes | < 5.00 |
| N=C(N)N1CCC[C@H]1c1nc(-c2ccc(CCC3CCCCC3)c(C(F)(F)F)c2)no1 | Sphingosine kinase 2 (Sphk2, Mus musculus, UniProt Q9JIA7) | enzyme activity, inhibitor |  |  | 6.96 |
| CC(C)N1CCCn2c1nc1c2c(=O)n(C)c(=O)n1C | ADORA2B | ligand displacement, radioligand |  | cell membranes | < 5.00 |
| COc1ccc(CCCn2ncc3c2nc(N)n2nc(-c4ccco4)nc32)cc1 | Adenosine receptor A1 (Mus musculus, UniProt Q60612) | ligand displacement, radioligand |  | cell membranes | 6.12 |
